For one data set, the system named is SD rats. In words: Transection tail bleeding time. It counts as in vivo, rat. Put shortly:
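Male SD rats were dosed orally with test compound, either once or twice daily for 2 weeks; clopidogrel 8 mg·kg−1 was given on the same regimens. One hour after dosing, under urethane (1.25 g·kg−1 i.p.), tails were transected 3 mm from the tip and blotted every 30 s until bleeding stopped, with a 30 min cut‑off. n = 6 (single) or 5 (multiple) per group.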

In a further data set the test system is washed human platelets. In words: SIPA in washed human platelets. Format: cell-based. To be noted: 30 min incubation, n = 6. The gist of the method: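 Human washed platelets (3 × 10^8/ml in Tyrode's pH 7.4, 2 mM CaCl2) were preincubated with test compound for 30 min, and 10 μg·ml−1 vWF was added. They were then sheared in a cone-plate viscometer at 10,800 s−1 for 10 min at 37°C and fixed with 0.5% glutaraldehyde. Aggregation was scored from single-cell counts by light microscopy and […]. n = 6, mean ± SEM.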

Data set [1] concerns washed platelets. In words: Fibrinogen binding under high shear stress. Format: cell-based, human. The gist of the method:
(§1)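 Human washed platelets (acid–citrate–dextrose with 1 μM PGE1, washed in Tyrode's pH 7.4, 3 × 10^8/ml, 2 mM CaCl2) were incubated with a range of test compound concentrations, then sheared at 10,800 s−1 for 10 min in a cone-plate viscometer. Cells were labelled with anti-CD42b-PE plus anti-CD62P-FITC, PAC-1-FITC or Alexa Fluor 488-fibrinogen for 20 min in the dark and read by flow cytometry (10,000 events). Values are relative to vehicle and normalised to unsheared samples, mean ± SEM. n = 6 for P-selectin and PAC-1, n = 5 for fibrinogen.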

Data set [2] has as its system platelets. The data set can be described thus: Platelet cytotoxicity, LDH leakage. Format: cell-based, human. To be noted: concentrations up to 1,000 μM. The gist of the method: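 Platelets were incubated with test compound and centrifuged. Supernatant was added to Tris‑EDTA NADH buffer (56 mM Tris, 5.6 mM EDTA, 0.17 mM β‑NADH, pH 7.4) and preincubated for 10 min at 37°C, then 14‑mM pyruvate solution was added. LDH was read as the fall in A339, expressed as % of total activity in a 0.3% Triton X‑100 lysate. Samples were run in duplicate, with five repeats.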

The target of the next data set is vWF–GP Ib interaction (Homo sapiens, UniProt P04275). The data set can be described thus: vWF binding to platelets under high shear stress. It counts as cell-based. The gist of the method: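 Platelets were treated with test compound, exposed to shear stress, and diluted in Tyrode's buffer. They were stained with anti‑vWF‑FITC and anti‑CD42b‑PE for 20 min in the dark, and 10,000 events were analysed by flow cytometry. For GP IIb/IIIa blockade, platelets were preincubated with 2 mM Arg‑Gly‑Asp. Values are expressed relative to vehicle and normalised to unsheared samples, n = 5.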
Sequence of vWF–GP Ib interaction (P04275 764-2813 limits assumed): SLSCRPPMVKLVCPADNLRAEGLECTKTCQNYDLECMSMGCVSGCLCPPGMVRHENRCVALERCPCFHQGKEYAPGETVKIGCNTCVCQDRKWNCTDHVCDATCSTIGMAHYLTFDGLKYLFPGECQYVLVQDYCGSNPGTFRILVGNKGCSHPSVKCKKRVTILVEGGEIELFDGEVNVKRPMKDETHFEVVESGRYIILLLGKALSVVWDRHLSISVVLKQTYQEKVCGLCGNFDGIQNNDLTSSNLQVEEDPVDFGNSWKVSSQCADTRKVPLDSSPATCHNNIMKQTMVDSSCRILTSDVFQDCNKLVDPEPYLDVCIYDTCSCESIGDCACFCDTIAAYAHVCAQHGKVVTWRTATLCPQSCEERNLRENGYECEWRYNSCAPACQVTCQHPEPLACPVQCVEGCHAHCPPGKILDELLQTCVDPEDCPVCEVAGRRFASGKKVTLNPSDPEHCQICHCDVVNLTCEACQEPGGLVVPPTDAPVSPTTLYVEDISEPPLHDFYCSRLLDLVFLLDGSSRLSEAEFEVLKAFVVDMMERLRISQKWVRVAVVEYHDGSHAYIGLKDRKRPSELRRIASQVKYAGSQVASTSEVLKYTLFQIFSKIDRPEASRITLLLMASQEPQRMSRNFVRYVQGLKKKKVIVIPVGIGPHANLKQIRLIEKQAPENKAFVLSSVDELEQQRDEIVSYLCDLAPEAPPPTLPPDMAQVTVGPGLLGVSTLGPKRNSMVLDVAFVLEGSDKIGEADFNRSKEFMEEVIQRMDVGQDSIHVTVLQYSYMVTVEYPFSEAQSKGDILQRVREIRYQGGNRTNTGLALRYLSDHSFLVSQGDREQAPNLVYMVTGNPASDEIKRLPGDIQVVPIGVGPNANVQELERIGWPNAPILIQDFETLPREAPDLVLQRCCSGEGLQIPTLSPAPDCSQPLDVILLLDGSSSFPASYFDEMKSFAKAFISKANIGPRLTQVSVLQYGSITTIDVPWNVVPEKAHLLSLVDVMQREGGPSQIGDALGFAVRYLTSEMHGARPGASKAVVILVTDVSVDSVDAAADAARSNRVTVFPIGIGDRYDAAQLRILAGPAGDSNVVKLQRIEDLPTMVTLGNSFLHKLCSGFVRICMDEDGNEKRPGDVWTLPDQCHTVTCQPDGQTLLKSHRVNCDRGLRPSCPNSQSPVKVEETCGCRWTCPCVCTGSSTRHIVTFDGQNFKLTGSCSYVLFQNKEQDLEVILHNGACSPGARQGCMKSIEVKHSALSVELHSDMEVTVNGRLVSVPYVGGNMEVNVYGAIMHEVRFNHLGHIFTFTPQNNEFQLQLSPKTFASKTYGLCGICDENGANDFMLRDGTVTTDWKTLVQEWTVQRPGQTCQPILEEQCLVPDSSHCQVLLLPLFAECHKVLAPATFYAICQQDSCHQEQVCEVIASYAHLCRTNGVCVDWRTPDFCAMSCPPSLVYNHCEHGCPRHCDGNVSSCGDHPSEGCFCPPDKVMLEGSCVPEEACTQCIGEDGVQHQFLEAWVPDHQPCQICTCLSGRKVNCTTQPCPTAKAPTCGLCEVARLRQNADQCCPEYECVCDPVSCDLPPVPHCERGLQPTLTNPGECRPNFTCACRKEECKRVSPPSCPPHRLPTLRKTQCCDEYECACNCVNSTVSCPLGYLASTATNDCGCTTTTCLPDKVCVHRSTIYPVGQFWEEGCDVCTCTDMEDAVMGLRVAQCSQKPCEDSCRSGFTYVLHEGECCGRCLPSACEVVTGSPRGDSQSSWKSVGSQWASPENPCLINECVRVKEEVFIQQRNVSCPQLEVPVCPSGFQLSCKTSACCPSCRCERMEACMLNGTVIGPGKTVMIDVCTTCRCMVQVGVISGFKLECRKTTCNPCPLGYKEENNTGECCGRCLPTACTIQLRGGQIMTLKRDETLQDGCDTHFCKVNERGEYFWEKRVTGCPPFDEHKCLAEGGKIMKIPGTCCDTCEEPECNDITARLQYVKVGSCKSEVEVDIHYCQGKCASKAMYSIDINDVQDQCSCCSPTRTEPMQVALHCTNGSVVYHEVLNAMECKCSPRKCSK

The subject of data set [3] is human platelets (PRP). The data set can be described thus: Agonist-induced platelet aggregation in human PRP. To be noted: for IC50: Homo sapiens, Platelet. Format: cell-based. The gist of the method:
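Human blood was anticoagulated with 3.2% citrate (1:9) and spun at 150 g for 15 min to give PRP, adjusted to 3 × 10^8 platelets/ml with PPP. PRP was incubated with test compound for 30 min at 37°C, then stimulated for 6 min with thrombin (0.6–0.8 U·ml−1), collagen (2–4 μg·ml−1), ADP (5–10 μM) or ristocetin (1.0–1.25 mg·ml−1). Aggregation was read by light transmission, with PPP as 100%.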

Data set [4] has as its system washed platelets. In words: Intracellular calcium level under high shear stress. Format: cell-based, human. To be noted: washed platelets, 10,800 s^−1, concentration-dependent.
The subject of data set [5] is rat platelets (PRP). In words: Ex vivo determination of SIPA inhibition after oral dosing. Format: in vivo. To be noted: rats, 5, 10 and 25 mg·kg^−1 p.o., 1 hr. The gist of the method: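 Male SD rats (280–320 g) were gavaged with test compound in 5% DMSO/10% Tween 80 in water at 5 ml·kg−1. After 1 hr, aortic blood was drawn under urethane (1.25 g·kg−1 i.p.) into 3.8% citrate (1:9), and PRP was prepared. PRP was sheared at 10,800 s−1 in a cone‑plate viscometer, fixed with glutaraldehyde, and aggregation was scored by microscopic single‑cell count. n = 6 rats per group.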

In a further data set the test system is GP IIb/IIIa. The data set can be described thus: GP IIb/IIIa activation under high shear stress. Format: cell-based, human. Put shortly:
as §1

Data set [6] deals with washed platelets. The data set can be described thus: P-selectin expression under high shear stress. It counts as cell-based, human. Put shortly: as §1
The test system of a further data set is human purified vWF. In words: Platelet adhesion to vWF-coated flow chamber under high shear stress. Format: cell-based. To be noted: flow chamber coated with 50 μg·ml^−1 vWF.
The subject of data set [7] is platelets in human whole blood. The data set can be described thus: Thrombus formation under flow conditions, collagen-coated flow chamber. It counts as cell-based. The note with it: shear rate 1,500 s^−1, concentration-dependent, n = 5. The gist of the method:
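Flow chambers were coated with 100 μg·ml−1 equine type I collagen for 60 min at room temperature, washed with PBS and blocked with 1% BSA for 60 min. Whole blood loaded with 5 μM calcein‑green AM was incubated with test compound for 30 min. It was perfused at 1,500 s−1 for 5 min, imaged by confocal microscopy, and reported as % coverage area, n = 5.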

For data set [8], the system named is platelets. The data set can be described thus: 5-HT release under high shear stress. It counts as cell-based, human. The gist of the method: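 Platelets were treated with a range of test compound concentrations for 30 min and exposed to high shear stress. Supernatants were collected by centrifugation at 12,000 g for 5 min at 4°C, and 5‑HT was measured by ELISA. Samples were run in duplicate, n = 5 per group. Values are expressed relative to matched vehicle and normalised to unsheared samples.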

Data set [9] relates to human platelets (PRP). In words: Shear stress-induced platelet aggregation. Format: cell-based.
Data set [10] in a line: Ex vivo prothrombin time and activated partial thromboplastin time. The note with it: rats, therapeutic dose range p.o., 1 hr.
In data set [11] the test system is rat platelets (PRP). The data set can be described thus: SIPA in rat PRP in vitro. Format: cell-based. To be noted: n = 8.
Data set [12] can be described thus: Pharmacokinetic experiments in rats. Format: in vivo. To be noted: Sprague-Dawley, rat, plasma; for Tmax: SD rats, p.o. 25 mg·kg^−1.
The subject of data set [13] is carotid artery thrombosis in SD rats. The data set can be described thus: FeCl3-induced arterial thrombosis model. Format: in vivo, rat.

Each structure is given as a SMILES string. Values joined by “and” are separate entries in the source; they are usually repeats but may differ in a detail not shown here. Equal values may be shown once. Read-outs that look alike come from different tables or passages of the source.

For `COC(=O)[C@H](c1ccccc1Cl)N1CCc2sccc2C1` [clopidogrel, reference compound], in the data set on SD rats (8 mg·kg^−1), the “Tail bleeding time (bleeding risk)” value is on record as “clearly increased”.

`CCc1occc(=O)c1OC(=O)c1ccc(O)c(OC)c1` [SP‐8008, benzoic acid, 4‐hydroxy‐3‐methoxy‐, 2‐ethyl‐4‐oxo‐4H‐pyran‐3‐yl ester]: in the data set on washed human platelets, the “Effect on SIPA in washed human platelets” value was “suppressed”. The “Effect on shear stress-induced fibrinogen binding” value with washed platelets [1] is “significantly blocked”. In addition, the “LDH leakage from platelets” value in the data set on platelets [2] is “did not increase LDH leakage”. Further, the “Binding of vWF to platelets under high shear with GP IIb/IIIa blocked” value at vWF–GP Ib interaction (GP IIb/IIIa blocked by Arg-Gly-Asp 2 mM) is given as “maintained”. For the same compound, the “Binding of vWF to platelets under high shear” value at vWF–GP Ib interaction (GP IIb/IIIa free, concentration-dependent) is listed as “markedly blocked”. Also, the IC50 (as a rule, the concentration needed to halve the response being measured) in the data set with human platelets (PRP) [3] (read-out: IC50 (μM), platelet activator ADP) was > 250 µM. The IC50 in the data set with human platelets (PRP) [3] (read-out: IC50 (μM), platelet activator collagen) is > 250 µM. In the data set with human platelets (PRP) [3] (read-out: IC50 (μM), platelet activator thrombin), the IC50 was > 250 µM. In addition, the Ristocetin-induced platelet aggregation result in the data set with human platelets (PRP) [3] (human PRP, ristocetin) was “attenuated”. Moreover, in the data set on washed platelets [4], the “Effect on shear stress-induced intracellular calcium elevation” value is on record as “decreased the elevation of intracellular calcium”. Further, in the data set with rat platelets (PRP) [5], the “Ex vivo effect on SIPA after oral administration” value is on record as “dose‐dependent inhibitory effects”. Besides, the “Effect on shear stress-induced GP IIb/IIIa activation” value in the data set on GP IIb/IIIa was “significantly blocked”. The “Effect on shear stress-induced P-selectin expression (α-granule secretion)” value in the data set on washed platelets [6] was “significant reduction”. Moreover, the “Tail bleeding time, single dose” value with SD rats (single oral dose up to 100 mg·kg^−1) is given as “did not prolong bleeding time”. The “Adhesion of platelets to vWF-coated surfaces” value in the data set with human purified vWF was “significantly inhibited”. The “Size and number of platelet aggregates in collagen-coated flow chamber” value in data set [7] is “significantly reduced”. For the same compound, the “Effect on shear stress-induced 5-HT release (dense granule secretion)” value with platelets [8] is “significant reduction”. The inhibition (as a rule, how much of the control response was suppressed) at 25 µM in the data set on human platelets (PRP) [9] (Homo sapiens, Platelet, read-out: In vitro SIPA inhibition (%)) was determined as 84 ± 16%. Further, in the data set on human platelets (PRP) [9] (concentration-dependent, 30 min incubation, n = 8), the “Effect on SIPA in human PRP” value is “significantly inhibited”. Besides, the “Selectivity for SIPA over thrombin, collagen, ADP” value with human platelets (PRP) [9] (ratio of IC50 values) is recorded as “over 150 fold”. Further, in data set [10], the “Blood clotting time (prothrombin time and activated partial thromboplastin time)” value is “did not prolong blood clotting time”. Moreover, the “Effect on SIPA in rat platelets in vitro” value in the data set on rat platelets (PRP) [11] is recorded as “significantly inhibited”. In data set [12] (iv, 10 mg/kg), the AUC(0-inf) (in general, the area under the concentration-time curve extrapolated to infinity) stood at 3250 ng·h/mL; the Vd (as a rule, a proportionality between amount in the body and measured concentration, not a real space) was determined as 5.3 ± 1.1 L/kg; the clearance (usually the rate of elimination divided by the concentration) is 51.7 mL/min/kg; the half-life (usually the time needed for the level to fall by half in the phase considered) was 2.4 ± 0.5 h. Further, the bioavailability – broadly, the share of a dose that reaches the circulation, judged against a reference dose that is usually intravenous – in [12] (oral, 25 mg·kg^−1) was found to be 55.3 ± 16.7%. Moreover, in data set [12] (po, 25 mg/kg), the AUC(0-inf) was 4490 ng·h/mL; the Cmax (as a rule, the highest concentration seen after dosing) came to 2370 ng/mL; the half-life was 3.6 ± 1.4 h. Besides, in data set [12] (po, 25 mg/kg, tmax (hr)), the Tmax (commonly the time at which the peak concentration occurs) worked out at 7.2 ± 6 min. Moreover, in data set [12] (po, 25 mg/kg, tmax), the Tmax is ~7 min. In [12] (po, 25 mg·kg^−1), the concentration at 3 min came out at 2290 ng/mL; the concentration at 15 min is 1750 ng/mL and 6 µM; the concentration at 30 min is 1060 ng/mL and 3.7 µM; the concentration at 1 hr is 2.2 µM and 586 ng/mL. Further, in data set [12] (po, 25 mg·kg^−1), the concentration at 4 hr was 1.3 µM and 366 ng/mL; the concentration at 8 hr was 700 nM and 198 ng/mL. For the same compound, the “Potency against arterial thrombosis after intravenous administration” value in data set [13] (intravenous administration, data not shown) is “strong inhibitory potency”. Besides, the “Inhibition of arterial thrombosis compared with clopidogrel (8 mg·kg^−1)” value in [13] (rats, 25 mg·kg^−1 p.o., single treatment) is “close to that provided by clopidogrel”. Moreover, the “Time to occlusion, single treatment” value in data set [13] (rats, 10 or 25 mg·kg^−1 p.o., FeCl3) is “significantly prolong”. Moreover, in [13] (rats, oral twice daily for 5 days (2 weeks elsewhere in the source)), the “Antithrombotic effects, multiple treatments” value was “further confirmed”.

The record behind these values is paper PMC7024737 (British Journal of Pharmacology, 2020).
